Each structure is given as a SMILES string. Where only a bound is given, the exact number is not on record here.

Broadly, the IC50 is the concentration at which inhibition is half-maximal. The low end stands for greater potency in that assay, the high end for weaker potency in that assay. In general, ED50 refers to the midpoint of the dose-response relation. Low readings indicate greater potency, high ones weaker potency. As a reminder, the microsomal CLint is a measure of how fast metabolising enzymes remove a compound, apart from limits set by blood flow. Low values mean greater metabolic stability, high ones faster metabolism. As usually defined, the Ki is the equilibrium dissociation constant of an inhibitor or competing ligand from its target. By inhibition in vivo is commonly meant the drop in the measured response relative to a control, in per cent. Read a high inhibition in vivo as a response far below the control. In general, AUC(0-inf) refers to total exposure, with the tail of the curve extrapolated. Higher therefore signals more exposure. As a reminder, the bioavailability is the share of a dose that reaches the circulation, judged against a reference dose that is usually intravenous. Higher therefore signals much systemic uptake. A word on the AUC(0-t): it is the area under the concentration-time curve up to a stated or last time point. The low end stands for less exposure, the high end for more exposure. A word on the half-life: it is the time in which the quantity being followed falls by half. High values mean slow loss, low ones fast loss. By EC90 is commonly meant the point of the concentration-response curve where the effect stands at 90%. What is called clearance is the rate of elimination divided by the concentration. A higher clearance goes with efficient removal.

For data set [1], the target named is T1, Cytochrome P450 3A4 (Homo sapiens, UniProt P08684). The data set is described as follows: Inhibition of human CYP3A4. The class given is ADME.
Data set [2] has as its target T1, Cytochrome P450 3A4. The data set is described as follows: Inhibition of human CYP3A4 in human liver microsomes preincubated with NADPH. It is filed as ADME, Microsome. For orientation: Liver microsomes are a subcellular fraction often used to study metabolism.
A further data set has as its target CYP3A4 (Homo sapiens, UniProt P08684). The data set is described as follows: Selective ratio of human CYP3A4 IC50 to human CYP3A4 IC50 with pre-incubation. The class given is ADME. As to conditions: read-out: Ratio IC50.
Data set [3] concerns the target Hepatocyte growth factor receptor (Homo sapiens, UniProt P08581). The data set is described as follows: Inhibition of c-Met by HTRF assay. (In general: Time-resolved FRET reads energy transfer from a long-lived donor to a nearby acceptor.)
The test system of the next data set is NIH3T3. The data set is described as follows: Antitumor activity against TPR-Met expressing NIH/3T3 xenografted in mouse dosed po over 22 days q.d. The class given is functional. As to conditions: 528 h. The essentials: (§1)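 NIH3T3 cells transfected with human TPR-Met, implanted as xenograft in mice. Dosing by oral gavage once daily at 3, 10, 30 and 100 mg/kg for 22 days, starting 24 h after tumor cell implantation. Vehicle: 2% HMPC, 1% Tween in water pH 2.2 w/MSA. Tumor growth and body weight followed; n = 12 per group, mean ± standard error. AUC(0-24) taken at ED50 and ED90.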

Data set [4] can be described thus: Intrinsic clearance in human liver microsomes. The class given is ADME, Microsome. The method, boiled down:
(§2)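 Intrinsic clearance was measured in vitro in rat, mouse and human liver microsomes.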

The target in data set [5] is Voltage-gated inwardly rectifying potassium channel KCNH2 (Homo sapiens, UniProt Q12809). Kind of data set: Inhibition of human ERG.
Data set [6] relates to Mus musculus. Kind of data set: Toxicity in mouse xenografted with TPR-Met expressing NIH/3T3 up to 100 mg/kg, po over 22 days q.d. It is filed as organism-based, NIH3T3. Details: dose 100 mg/kg, route oral. As to conditions: in vivo, 528 h. The essentials: as §1
Data set [7] relates to Mus musculus. The data set is described as follows: Inhibition of HGF-induced c-Met phosphorylation in BALB/c mouse liver at 30 mg/kg, po after 12 hrs by electrochemiluminescent assay. It is filed as functional. The essentials: (§3)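 Mice were given 30 mg/kg by oral gavage in 2% HMPC, 1% Tween in water pH 2.2 w/MSA, then challenged with HGF. HGF-induced c-Met phosphorylation in liver was quantified at several time points. Plasma and liver drug levels were measured alongside. n = 3, mean ± standard deviation.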

Data set [8] in a line: AUC (0 to infinity) in Sprague-Dawley rat at 2 mg/kg, po. It is filed as ADME, organism-based. Details: time infinity, dose 2 mg/kg, route oral. As to conditions: plasma. The method, boiled down: (§4)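 Male Sprague-Dawley rats, n=3. Intravenous dosing at 0.25 mg/kg in DMSO or in 20% hydroxypropyl beta-cyclodextrin in water pH 3.5 w/MSA. Oral dosing at 2 mg/kg in 2% HMPC, 1% Tween in water pH 2.2 w/HCl.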

Data set [9] in a line: Oral bioavailability in Sprague-Dawley rat at 2 mg/kg. It is filed as ADME, organism-based. As to conditions: in vivo. The essentials:
as §4

Data set [10] in a line: AUC (0 to 24 hrs) in mouse at ED90, po. The class given is ADME, organism-based. Details: time < 24 hr, route oral. As to conditions: plasma. The method, boiled down:
as §1

The test system of another data set is Heart. The data set is described as follows: Cardiotoxicity in rabbit heart assessed as electrocardiographic parameters up to 3 uM. It is filed as toxicity, tissue-based, Oryctolagus cuniculus.
Data set [11] is described as follows: Half life in Sprague-Dawley rat at 0.25 mg/kg, iv in 20% hydroxypropyl beta-cyclodextrin in water pH 3.5 w/MSA vehicle. The class given is ADME, organism-based. More on the design: dose 0.25 mg/kg, route intravenous. As to conditions: in vivo. The essentials: (§5)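 Male Sprague-Dawley rats, n=3, dosed intravenously at 0.25 mg/kg in 20% hydroxypropyl beta-cyclodextrin in water (pH 3.5, adjusted with MSA). In the same study, a separate oral arm used 2 mg/kg in 2% HMPC/1% Tween in water (pH 2.2, HCl) to derive bioavailability.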

Data set [12] is filed under the species Mus musculus. The data set is described as follows: Inhibition of HGF-induced c-Met phosphorylation in BALB/c mouse liver after 6 hrs by electrochemiluminescent assay. It is filed as functional. The method, boiled down: as §3
Another data set is filed under the species Homo sapiens. Kind of data set: Plasma protein binding in human at 5 ug/ml. As to conditions: read-out: PPB (converted).
Data set [13] is described as follows: Clearance in Sprague-Dawley rat at 0.25 mg/kg, iv in 20% hydroxypropyl beta-cyclodextrin in water pH 3.5 w/MSA vehicle. It is filed as ADME, organism-based. Details: dose 0.25 mg/kg, route intravenous. As to conditions: in vivo. The essentials: as §5
The species entered for data set [14] is Mus musculus. Kind of data set: Inhibition of HGF-induced c-Met phosphorylation in BALB/c mouse plasma after 6 hrs by electrochemiluminescent assay. It is filed as functional. The method, boiled down:
as §3

Data set [15] in a line: Plasma protein binding in rat at 5 ug/ml. It is filed as ADME, cell-free. As to conditions: read-out: PPB (converted). The method, boiled down:
(§6)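 Plasma protein binding was measured by equilibrium dialysis at 5 µg/mL.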

The nature of data set [16]: Volume of distribution at steady state in Sprague-Dawley rat at 0.25 mg/kg, iv in 20% hydroxypropyl beta-cyclodextrin in water pH 3.5 w/MSA vehicle. It is filed as ADME, organism-based. Details: dose 0.25 mg/kg, route intravenous. As to conditions: in vivo, read-out: Vdss. The essentials:
as §4

Data set [17] in a line: AUC (0 to 24 hrs) in mouse at ED50, po. It is filed as ADME, organism-based. More on the design: time < 24 hr, route oral. As to conditions: plasma. The essentials: as §1
The nature of data set [18]: Intrinsic clearance in rat liver microsomes. The class given is ADME, Microsome. The essentials:
as §2

A short description of data set [19]: Intrinsic clearance in mouse liver microsomes. The class given is ADME, Microsome. The method, boiled down:
as §2

The nature of data set [20]: Half life in Sprague-Dawley rat at 0.25 mg/kg, iv in DMSO vehicle. As to conditions: in vivo. Details: dose 0.25 mg/kg, route intravenous. The class given is ADME, organism-based. The essentials: as §4
The nature of data set [21]: Clearance in Sprague-Dawley rat at 0.25 mg/kg, iv in DMSO vehicle. It is filed as ADME, organism-based. More on the design: dose 0.25 mg/kg, route intravenous. As to conditions: in vivo. The essentials: as §4
Data set [22] in a line: Volume of distribution at steady state in Sprague-Dawley rat at 0.25 mg/kg, iv in DMSO vehicle. The class given is ADME, organism-based. Details: dose 0.25 mg/kg, route intravenous. As to conditions: in vivo, read-out: Vdss. The essentials: as §4
Data set [23] is described as follows: Plasma protein binding in mouse at 5 ug/ml. It is filed as ADME, cell-free. As to conditions: read-out: PPB (converted). The method, boiled down:
as §6

`COc1ccc2c(O[C@H](C)c3nnc4ccc(-c5ccccc5)nn34)ccnc2c1`: the IC50 against Cytochrome P450 3A4 [1] stood at 18 µM; against Cytochrome P450 3A4 [2] it was 8.9 µM.
Take `COc1ccc2c(OCc3nnc4ccc(-c5cc(F)c(F)c(F)c5)nn34)ccnc2c1`: the IC50 turned out to be 29 µM on Cytochrome P450 3A4 [1], 0.005 µM in data set [3] and 2 µM against Cytochrome P450 3A4 [2]. The IC50 shift at CYP3A4 is 14.
The compound `COc1cnc2c(NCc3nnc4ccc(-c5cc(C)ns5)nn34)ccnc2c1` yielded an ED50 in the data set with NIH3T3 of 3.3 mg/kg. The same compound showed an ED90 in the data set with NIH3T3 of 22 mg/kg. In addition, the microsomal CLint in data set [4] came out at 24 µL/min/mg; in [18], 59 µL/min/mg; in data set [19], 60 µL/min/mg. For the same compound, in data set [5], the inhibitory constant (Ki) came out at 1.6 µM. Besides, the Activity entry in the data set with Mus musculus [6] and with Heart was “Non-toxic” throughout. The compound further showed an inhibition in vivo at 30 mg/kg in the data set with Mus musculus [7] of over 50%. In data set [8], this compound yielded an area under the curve AUC(0-inf) of 3500 ng·h/mL. Also, the IC50 against Cytochrome P450 3A4 [1] is over 50 µM; against Cytochrome P450 3A4 [2], 26 µM. Moreover, the bioavailability in data set [9] was found to be 30.5%. Further, the exposure AUC(0-t) at 24 h was 4.7 µM·h in [10] and 0.43 µM·h in data set [17]. The same compound had a half-life in data set [11] of 1.76 h. For the same compound, the EC90 in the data set filed under Mus musculus [12] turned out to be 1.8 µM; in the data set listed under Mus musculus [14], 0.136 µM. Moreover, the fraction unbound at 5 ug/ml in the data set listed under Homo sapiens is 0.025; in [15] it was 0.007. Further, the clearance in data set [13] is 3.08 mL/min/kg. The Vd in data set [16] was determined as 0.303 L/kg.
`COc1ccc2c(OCc3nnc4ccc(-c5ccc(F)c(F)c5)nn34)ccnc2c1`: the IC50 on Cytochrome P450 3A4 [1] was over 50 µM; at Cytochrome P450 3A4 [2] it was 6.4 µM.
In the same order, the values of `COc1cnc2c(NCc3nnc4ccc(-c5ccc(F)c(F)c5)nn34)ccnc2c1` are over 50 µM and 9.1 µM.
For `COc1ccc2c(O[C@@H](C)c3nnc4ccc(-c5ccccc5)nn34)ccnc2c1`, in that order: 14 µM and 3.9 µM.
For the compound `COc1ccc2c(NCc3nnc4ccc(-c5ccccc5)nn34)ccnc2c1`, the figures for the IC50 (against Cytochrome P450 3A4 [1]; in [3]; against Cytochrome P450 3A4 [2]) were over 50 µM, 1.37 µM and 50 µM, respectively. Further, the IC50 shift on CYP3A4 was over 1.
For `COc1ccc2c(SCc3nnc4ccc(-c5ccccc5)nn34)ccnc2c1`, in that order: 4.5 µM, over 6.67 µM, 7 µM and 0.64.
For `COc1cnc2c(NCc3nnc4ccc(-c5cc(F)c(F)c(F)c5)nn34)ccnc2c1`, the IC50 at Cytochrome P450 3A4 [1] was over 50 µM; against Cytochrome P450 3A4 [2] it was 16 µM.
For `COc1ccc2c(OCc3nnc4ccc(-c5cc(C)ns5)nn34)ccnc2c1`, in that order: 17 µM and 4.8 µM.
As for `COc1cnc2c(NCc3nnc4ccc(-c5cc(F)cc(F)c5)nn34)ccnc2c1`, the microsomal CLint in data set [4] is 47 µL/min/mg; in data set [18] it was 53 µL/min/mg; in [19], 49 µL/min/mg. In addition, the Ki in data set [5] came out at 0.2 µM. In data set [8], the area under the curve AUC(0-inf) is 31100 ng·h/mL. The half-life in [20] was 3.84 h. For the same compound, the values for the IC50 against Cytochrome P450 3A4 [1] and on Cytochrome P450 3A4 [2] were over 50 µM and 29 µM, respectively. In addition, in [9], the bioavailability worked out at 62%. The compound also had a clearance in data set [21] of 0.717 mL/min/kg. For the same compound, the Vd in [22] is 0.201 L/kg. For the same compound, the results for the fraction unbound at 5 ug/ml (in data set [23]; in the data set listed under Homo sapiens; in [15]) were 0.023, 0.008 and 0.002, respectively.
On to `COc1ccc2c(OCc3nnc4ccc(-c5cc(F)cc(F)c5)nn34)ccnc2c1`, for which the IC50 was over 50 µM against Cytochrome P450 3A4 [1] and 8.3 µM against Cytochrome P450 3A4 [2].

The record behind these values is ChEMBL document CHEMBL1156101, “Discovery and optimization of potent and selective triazolopyridazine series of c-Met inhibitors” (Bioorg Med Chem Lett, 2009).
